Here are results for one compound from ChEMBL document CHEMBL3526126, “Amide hydrolysis of a novel chemical series of microsomal prostaglandin E synthase-1 inhibitors induces kidney toxicity in the rat” (Drug Metab Dispos, 2013).

The test system of series [1] is Rattus norvegicus. The series can be described thus: Toxicity in Wistar Hannover rat kidney assessed as presence of dilated tubules mixed with basophils at 1000 umol/kg, po qd administered for 7 days measured on day 7 by necroscopic analysis. The following applies: in vivo, 168 h. It is filed as organism-based.
The subject of series [2] is Rattus norvegicus. Briefly: Toxicity in Wistar Hannover rat kidney assessed as hemorrhage in renal pelvis at 1000 umol/kg, po qd administered for 7 days measured after day 8 by hematoxylin/eosin staining-based light microscopic analysis. It is filed as organism-based. The following applies: in vivo, 168 h. In short, it runs like this:
(§1)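 Wistar Hannover rats, about 8 weeks old, were gavaged once daily (10 ml/kg) for 7 days. One day after the last dose they were killed by carotid exsanguination under isoflurane/oxygen. Kidneys were fixed in buffered formalin, embedded in paraffin, sectioned, stained with hematoxylin and eosin, and examined by light microscopy.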

Series [3] relates to Rattus norvegicus. The series can be described thus: Toxicity in Wistar Hannover rat kidney assessed as transitional cell hyperplasia at 1000 umol/kg, po qd administered for 7 days measured after day 8 by hematoxylin/eosin staining-based light microscopic analysis. It counts as organism-based. The following applies: in vivo, 168 h. In short, it runs like this:
as §1

For series [4], the system named is Rattus norvegicus. Briefly: Toxicity in Wistar Hannover rat kidney assessed as increase in plasma urea level at 1000 umol/kg, po qd administered for 7 days measured on day 7. It is filed as organism-based. The following applies: in vivo, 168 h. The procedure, abridged:
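Wistar Hannover rats, about 8 weeks old, were acclimatized about 2 weeks and randomized by body weight. Dosing was by oral gavage (10 ml/kg) once daily for 7 days, with vehicle controls. At the end of dosing, plasma (lithium heparin) was taken from the orbital plexus under isoflurane/oxygen anaesthesia, and urea and creatinine were measured.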

Series [5] in a line: Drug metabolism in Sprague-Dawley rat hepatocytes assessed as formation of 4-(phenylethynyl)benzoic acid metabolite hyd at 1 to 10 uM by radio monitoring method. It is filed as ADME, cell-based, Hepatocyte. In short, it runs like this: (§2)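 Hepatocytes at 1 × 10^6 cells/ml in William's medium were incubated at 37°C with gentle shaking under 5% CO2, with substrate at […]. Separation was on an Atlantis T3 column (100 × 4.6 mm) at 1 ml/min, split 1:20 to the ion source and a flow scintillation monitor. Scintillation cocktail was added at 4 ml/min through a 0.5 ml flow cell.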

Series [6] can be described thus: Drug metabolism in Sprague-Dawley rat hepatocytes assessed as formation of benzene-1,2-disulfonamide metabolite M1 at 1 to 10 uM by LC-MS analysis. It counts as ADME, cell-based, Hepatocyte. In short, it runs like this: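 Hepatocytes at 1 × 10^6 cells/ml in William's medium incubated at 37°C with gentle shaking under 5% CO2. Substrate was at […]. Metabolites were analysed by LC-MS.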

Series [7] can be described thus: Drug metabolism in Sprague-Dawley rat hepatocytes assessed as formation of benzene-1,2-disulfonamide metabolite M1 at 1 to 10 uM by radio monitoring method. It counts as ADME, cell-based, Hepatocyte. In short, it runs like this:
as §2

Series [8] relates to Rattus norvegicus. Briefly: Drug metabolism in Wistar Hannover rat assessed as formation of 4-(phenylethynyl)benzoic acid conjugated with mono-oxidized and sulfate conjugated matabolite in plasma at 500 umol/kg, po qd administered for 7 days measured on day 7 by LC-MS analysis. It counts as ADME, organism-based. The following applies: in vivo, 168 h.
Series [9] can be described thus: Cmax in Wistar Hannover rat at 1000 umol/kg, po qd measured on day 1. The following applies: in vivo.
A short description of series [10]: Cmax in female Wistar Hannover rat at 1000 umol/kg, po qd measured on day 1. The following applies: in vivo.
A short description of series [11]: AUC (0 to 24 hrs) in female Wistar Hannover rat at 500 umol/kg, po qd measured on day 1. The following applies: plasma.
Series [12] in a line: AUC (0 to 24 hrs) in female Wistar Hannover rat at 500 umol/kg, po qd administered for 7 days measured on day 7. The following applies: plasma.

As for `NS(=O)(=O)c1ccccc1S(=O)(=O)NC(=O)c1ccc(C#Cc2ccccc2)cc1`, the Activity result with Rattus norvegicus [1], with Rattus norvegicus [2], with Rattus norvegicus [3] and in the series on Rattus norvegicus [4] was “Toxic” in each case. Besides, the Drug metabolism result in series [5] is “metabolite_detected”; in series [6] it was “metabolite_not_detected”; in [7], “metabolite_not_detected”; in the series with Rattus norvegicus [8], “metabolite_detected”. For the same compound, the Cmax in series [9] came to 105 µM; in [10] it was 75 µM. Also, in series [11], the area under the curve AUC(0-t) at 24 h was determined as 450 µM·h. Besides, the AUC at 24 h in [12] turned out to be 430 µM·h.
